Compound activity as filed in PubChem.
MLLE-PAM2 inh: blocks PAM2 peptide binding to the PABP1 MLLE domain | P11940 | inhibition, % at 20 µM | GST-MLLE / FITC-PAM2 fluorescence polarization | 360,000 tested, 0.36% active; in the data active = inhibition above about 35%, passing the limit was not always enough
PABP FP inh: PABP-poly(A) binding inhibition; P11940; PABP-poly(A) RNA binding, fluorescence polarization; inhibition, % at 35 µM; 290,000 tested, 1% active;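 also: calls also rest on retests at 20 µM and on dose response follow-up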
eIF4H inh: inhibitors of RNA binding by human eIF4H | eIF4H fluorescence polarization binding assay | inhibition, % at 35 µM | Q15056 | 290,000 tested, 0.94% active;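 also: calls also rest on retests at 20 µM and on dose response follow-up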
FID counter: fluorescent intercalator displacement, NS3 helicase counter-screen. inhibition, % at 7.9 µM. AID 1845. 290,000 tested, 0.17% active. DNA fluorescent intercalator displacement, fluorescence; in the data active = inhibition above about 37%;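 also: higher means more ethidium bromide displaced from hairpin DNA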
HCV core dimer: blocks dimerization of HCV core protein | TR-FRET GST/Flag-core106 dimerization, 1536-well | AID 1899 | inhibition, % at 5 µM | 300,000 tested, 0.33% active;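 active = inhibition above the mean of all tested compounds plus 3 SD, set per screening campaign, cut at about 45% in these data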
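Test system: GST/Flag-tagged HCV core106 proteins; Medium: KF-containing HEPES buffer, pH 7.45, DTT, CHAPS, BSA; Times: compound-protein-antibody incubation 4 h at 22.5 °C; Detection: TR-FRET 671 and 617 nm emission; Benchmarks: wells lacking GST-core106 and wells with excess unlabelled core106.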
NS3 helicase inh: blocks Hepatitis C virus NS3 helicase unwinding | 290,000 tested, 0.56% active | AID 1800 | NS3 helicase DNA unwinding, Cy5 molecular beacon fluorescence | inhibition, % at 10.9 µM;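 active = inhibition above the mean of all tested compounds plus 3 SD, set per campaign, cut at about 35% in these data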
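Measured by: Cy5 fluorescence, 0 and 60 min reads / Assay system: NS3 helicase fragment of HCV / Control set: low DMSO, high thioflavine S at 110 µM / Times: 1 h reaction at 25 °C, ATP-initiated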
Hits are given with their value; . = inactive; ? = inconclusive; / = not tested or not shown; + = active, no number. Sampled rows, rich in hits. Any-hit rate of the full collection: about 2%. Unless noted, no rule for the calls is given here.

SMILES	MLLE-PAM2 inh	PABP FP inh	eIF4H inh	FID counter	HCV core dimer	NS3 helicase inh
Cn1c(=O)oc2cc(S(=O)(=O)NCc3ccc(F)cc3)ccc21	.	.	.	.	.	.
COc1cc(/C=C(\CCC(=O)O)c2nc3ccccc3s2)ccc1OCC(=O)Nc1c(Cl)cccc1Cl	.	/	/	/	/	/
Cc1ccc(NC(=O)CSCC(=O)NC2=NCCS2)cc1	.	/	/	/	/	/
CCC(OC(=O)CC1Sc2ccccc2NC1=O)C(=O)NCC1CCCO1 (centres undefined)	40	.	.	.	.	.
COc1ccc(-n2cc(CNC3CCN(C)CC3)c(-c3cccc(F)c3)n2)cc1	.	.	.	42	.	.
O=C(CCS(=O)(=O)c1ccc(Br)cc1)NCc1ccc(F)cc1	.	.	87	.	.	.
Cc1c(Cl)cccc1N=C1NC(=O)CS1	.	/	/	/	/	/
COc1ccc(-c2ccc(/C=N/N3C(=O)C4C5C=CC(C6CC56)C4C3=O)o2)c([N+](=O)[O-])c1 (centres undefined)	.	9.5	64	.	.	.
CCOC(=O)c1sc(NC(=O)Cn2nnc3sc4c(c3c2=O)CCC(C(C)(C)C)C4)nc1C (centres undefined)	.	.	.	.	46	.
CCC(SCC(=O)OC)C(=O)Nc1nnc(C(C)C)s1 (centres undefined)	39	.	.	.	.	.
Cc1noc(C)c1COc1ccccc1C(=O)N(C)Cc1ccc(C(C)(C)C)cc1	.	/	/	/	/	/
Cc1ccc(NCC(=O)c2ccccc2)cc1Cl	.	.	.	.	.	.
O=C(CCN1C(=O)[C@@H]2Cc3ccccc3CN2C1=O)NCc1ccccc1Cl	.	.	.	.	.	.
CN(C)CCCNc1nc(-c2ccc(Cl)cc2)nc2ccccc12	.	.	.	54	.	.
CCc1nc2ccc(C(=O)NCc3cccs3)cn2c1N(C)Cc1nccs1	.	/	/	/	/	/
COC(=O)c1cc(NC(=S)Nc2cc(Cl)cc(Cl)c2)cc(C(=O)OC)c1	36	.	.	.	.	.
CN(C)S(=O)(=O)c1ccc(C(=O)NN2C(=O)NC3(CCCCC3)C2=O)cc1	.	/	/	/	/	/
O=C(O)c1ccc(CN2C(=O)c3ccc(Oc4ccc([N+](=O)[O-])cc4)cc3C2=O)cc1	.	.	.	.	.	.
Oc1ccc(Cl)cc1C1=NNC(c2cc(Br)cc3c2OCOC3)C1 (centres undefined)	.	.	.	.	.	.
O=S1(=O)CCS(=O)(=O)C1c1ccccc1	.	/	/	/	.	/
O=C(Nc1ccc(Cl)cc1)c1csc([C@@H]2O[C@H](CO)[C@@H](O)[C@H]2O)n1	.	/	/	/	/	/
FC(F)(F)c1ccc(C2Nc3cccc4cccc(c34)N2)cc1	.	.	.	.	/	.
O=C(Nc1nc2ccccc2n1Cc1ccc(Cl)cc1)c1ccco1	.	.	.	.	.	.
CCN(CC)c1ccc2cc(C(=O)Nc3ccc(-n4cnnn4)c(OC)c3)c(=O)oc2c1	/	78	76	/	/	/
CC(C)CCSc1nc(N)c(C#N)cc1C#N	.	.	.	.	64	.
SMILES	MLLE-PAM2 inh	PABP FP inh	eIF4H inh	FID counter	HCV core dimer	NS3 helicase inh
COc1ccc(Nc2nccc(-c3cccc(N)c3)n2)cc1	.	.	.	.	.	.
Cn1c(=O)c2c(nc(Cl)n2CC(=O)NC2(C#N)CCCCC2)n(C)c1=O	.	/	/	/	.	/
COC(=O)c1ccc(C2/C(=C(\O)c3ccc(OC)c(C)c3)C(=O)C(=O)N2c2cc(C)on2)cc1 (centres undefined)	.	.	.	.	.	.
Cc1ccc(C)n1-c1nc(=S)[nH][nH]1	45.2	.	.	.	.	.
N#Cc1ccc(C(=O)N2CCCCC2c2cc(C(=O)Nc3cccc(C#N)c3)no2)cc1 (centres undefined)	.	/	/	/	/	/
S=C1SCCCN1Cc1ccc(Cl)cc1	.	/	/	/	/	/
O=C(O)Cc1ccc(NC(=O)c2ccc3c(c2)C(=O)N(Cc2ccco2)C3=O)cc1	.	59	100	.	.	.
CCOc1ccccc1CN1CCCC(C(=O)Nc2cccc(-n3cccn3)c2)C1 (centres undefined)	.	.	.	39	.	.
Cc1cc(C)c2c(c1)C1C=CCC1C(c1ccc(S(=O)(=O)N3CCOCC3)cc1)N2 (centres undefined)	.	.	.	.	63	.
COc1cc(-c2nc(S(=O)(=O)c3ccc(C)cc3)c(N3CCOCC3)o2)cc(OC)c1OC	40.3	.	.	.	.	.
O=C(OCC(=O)N1CCCCC1)c1cc2ccccc2cc1O	.	.	.	.	.	.
Cc1ccc2[nH]c(C)c(CCNC(=O)c3cc4cc([N+](=O)[O-])ccc4oc3=O)c2c1	.	.	.	.	50	.
Cc1ccc(NC2=C(NC(=O)c3ccccc3)C(=O)c3ccccc3C2=O)cc1Cl	46	.	.	.	.	.
Cc1ccc(-n2c(SCC(=O)O)nc3sc4c(c3c2=O)CCCC4)cc1	.	.	.	.	.	.
CCC12CCCN3CCc4c(n(c5ccccc45)C(O)(C(=O)OC)C1)C32 (centres undefined)	.	56	96	.	.	.
CCC(=O)Nc1ccc(Cl)c(NC(=S)NC(=O)COc2ccccc2)c1	39	.	.	.	.	.
CN[C@H]1C[C@H]2c3[nH]c4ccc(-c5ccc(OC)cc5)cc4c3CCN2C(=O)[C@H]1[C@H](C)O	.	/	/	/	/	/
Cc1cc(=O)cc(C)n1-c1ccc(F)cc1F	.	18.4	.	.	.	.
CCOC(=O)C1(Cc2ccccc2C(F)(F)F)CCN(C2CCN(C(C)C)CC2)CC1	.	.	.	45	.	.
NNc1ncnc2scc(-c3ccc(Cl)cc3)c12	.	.	.	.	.	.
CC(C)(C)C1CCC2(CC1)Nc1cccc3cccc(c13)N2	.	.	.	.	70	.
CN1c2ccccc2N(C)C1(C)c1cccc2ccccc12	.	.	?	.	.	.
O=C(N=C1SC2CS(=O)(=O)CC2N1c1ccccc1)c1cccc([N+](=O)[O-])c1 (centres undefined)	.	/	/	/	/	/
CC1=NOC(=O)/C1=C\c1ccc(-c2ccccc2Br)o1	.	.	.	.	/	.
O=C1/C(=C/c2cccnc2)SC(=S)N1c1ccc(F)cc1	43.3	.	.	.	.	.
SMILES	MLLE-PAM2 inh	PABP FP inh	eIF4H inh	FID counter	HCV core dimer	NS3 helicase inh
O=S(=O)(Nc1nc2ccccc2nc1NCc1ccco1)c1ccc(Cl)cc1	.	.	.	.	.	.
O=C1CC(c2ccco2)CC(O)=C1C=NCC1CCNCC1 (centres undefined)	.	52	94	.	.	.
Fc1ccccc1NC(=S)Nc1cccc2cnccc12	37	.	58	.	.	.
COc1ccc(C2C(C(=O)c3ccc(C)o3)=C(O)C(=O)N2Cc2cccnc2)cc1 (centres undefined)	.	.	.	.	.	.
Cc1cccc(OCC(=O)Nc2ccc3c(C)cc(=O)oc3c2)c1	.	13.5	78.2	.	.	.
COc1ccc([C@@H]2C[C@H]3CN(Cc4ccccc4OC)C(=O)[C@]34CCCN24)cc1C	.	17	52	.	.	.
CCC(C)[C@H](NC(=O)C1CC(=O)N(c2ccc(OC)cc2)C1)C(=O)NC1CCCC1 (some centres undefined)	.	.	.	.	.	.
O=C(/C=C/c1ccco1)Nc1cc(Cl)ccc1C(=O)O	.	+	89	.	.	.
